Test results as given in ChEMBL document CHEMBL1153828, “Structures of the tyrosine kinase domain of fibroblast growth factor receptor in complex with inhibitors” (Science, 1997).
Active and inactive are the calls of the source. The calls are words filed in the database; no cut-off is given here.

Legend:
[1] = target: Insulin receptor (Mus musculus) (UniProt P15208); experiment: Inhibition of insulin receptor in mouse NIHIR cells assessed as inhibition of insulin-stimulated IRS1 phosphorylation; format: cell-based
Method in brief: (§1)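 Cells were preincubated with a range of inhibitor concentrations for 5 min at 37°C, then stimulated for 5 min at 37°C: PDGF 40 ng/ml, insulin 1 μg/ml or EGF 100 ng/ml. Whole-lysate portions went directly to SDS-PAGE and anti-phosphotyrosine immunoblotting, and substrate phosphoproteins were located by position.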

[2] = target: Fibroblast growth factor receptor 1 (Homo sapiens, UniProt P11362); experiment: Inhibition of FGFR1K autophosphorylation activity assessed as [32P] incorporation
[3] = target: Fibroblast growth factor receptor 1 (Mus musculus, UniProt P16092); experiment: Inhibition of acidic FGF-stimulated FGFR1 tyrosine autophosphorylation in mouse NIH/3T3 cells by immunoblotting; format: cell-based, NIH3T3
[4] = system: NIH3T3; experiment: Growth inhibition of mouse NIH/3T3 cells assessed as inhibition of acidic FGF-stimulated [3H]thymidine incorporation; format: functional, cell-based
Method in brief: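 NIH 3T3 cells, untreated or pretreated with inhibitor at 50 μM, were stimulated with aFGF and then labeled with [3H]thymidine. Thymidine incorporation was measured after 24 hours.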

[5] = target: T1, Platelet-derived growth factor receptor (Mus musculus) (UniProt P05622+P26618); experiment: Inhibition of PDGFR in mouse NIH/3T3 cells assessed as inhibition of PDGF-stimulated tyrosine autophosphorylation by immunoblotting; format: cell-based; details: NIH3T3
Method in brief: (§2)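 Cells were preincubated with a range of inhibitor concentrations for 5 min at 37°C, then stimulated for 5 min at 37°C (unstimulated controls kept): PDGF 40 ng/ml for PDGFR, insulin 1 μg/ml for insulin receptor, EGF 100 ng/ml for EGFR. Lysates were immunoprecipitated with receptor-specific antibodies, run on SDS-PAGE and immunoblotted with anti-phosphotyrosine.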

[6] = target: T1, Platelet-derived growth factor receptor (Mus musculus); experiment: Inhibition of PDGFR in mouse NIH/3T3 cells assessed as inhibition of PDGF-stimulated phospholipase C gamma phosphorylation by immunoblotting; format: cell-based; details: NIH3T3; method in brief: as §1
[7] = target: T1, Platelet-derived growth factor receptor (Mus musculus); experiment: Inhibition of PDGFR in mouse NIH/3T3 cells assessed as PDGF-stimulated Erk2 activation by immunoblotting; format: cell-based; details: NIH3T3
[8] = target: T1, Platelet-derived growth factor receptor (Mus musculus); experiment: Inhibition of PDGFR tyrosine phosphorylation in mouse NIH3T3 cells; format: cell-based; method in brief: as §2
[9] = target: Insulin receptor (Mus musculus) (UniProt P15208); experiment: Inhibition of insulin-stimulated insulin receptor beta subunit autophosphorylation in mouse NIHIR cells; format: cell-based; method in brief: as §2
[10] = target: Epidermal growth factor receptor (Mus musculus) (UniProt Q01279); experiment: Inhibition of EGFR phosphorylation in mouse NIH/3T3 cells at 200 uM; format: cell-based; details: NIH3T3
[11] = target: Insulin receptor (Mus musculus) (UniProt P15208); experiment: Inhibition of insulin receptor tyrosine phosphorylation in mouse NIH3T3 cells; format: cell-based; method in brief: as §2
[12] = target: Epidermal growth factor receptor (Mus musculus) (UniProt Q01279); experiment: Inhibition of EGF-stimulated EGFR phosphorylation in mouse HER14 cells by immunoblotting; format: cell-based; method in brief: as §2
[13] = target: Epidermal growth factor receptor (Mus musculus) (UniProt Q01279); experiment: Inhibition of EGFR in mouse HER14 cells assessed as inhibition of EGF-stimulated Shc phosphorylation by immunoblotting; format: cell-based; method in brief: as §1
[14] = target: Epidermal growth factor receptor (Mus musculus) (UniProt Q01279); experiment: Inhibition of EGFR in mouse HER14 cells assessed as inhibition of EGF-stimulated ERK2 activation by immunoblotting; format: cell-based

Insulin receptor (Mus musculus), sequence (P15208 28-748 limits assumed): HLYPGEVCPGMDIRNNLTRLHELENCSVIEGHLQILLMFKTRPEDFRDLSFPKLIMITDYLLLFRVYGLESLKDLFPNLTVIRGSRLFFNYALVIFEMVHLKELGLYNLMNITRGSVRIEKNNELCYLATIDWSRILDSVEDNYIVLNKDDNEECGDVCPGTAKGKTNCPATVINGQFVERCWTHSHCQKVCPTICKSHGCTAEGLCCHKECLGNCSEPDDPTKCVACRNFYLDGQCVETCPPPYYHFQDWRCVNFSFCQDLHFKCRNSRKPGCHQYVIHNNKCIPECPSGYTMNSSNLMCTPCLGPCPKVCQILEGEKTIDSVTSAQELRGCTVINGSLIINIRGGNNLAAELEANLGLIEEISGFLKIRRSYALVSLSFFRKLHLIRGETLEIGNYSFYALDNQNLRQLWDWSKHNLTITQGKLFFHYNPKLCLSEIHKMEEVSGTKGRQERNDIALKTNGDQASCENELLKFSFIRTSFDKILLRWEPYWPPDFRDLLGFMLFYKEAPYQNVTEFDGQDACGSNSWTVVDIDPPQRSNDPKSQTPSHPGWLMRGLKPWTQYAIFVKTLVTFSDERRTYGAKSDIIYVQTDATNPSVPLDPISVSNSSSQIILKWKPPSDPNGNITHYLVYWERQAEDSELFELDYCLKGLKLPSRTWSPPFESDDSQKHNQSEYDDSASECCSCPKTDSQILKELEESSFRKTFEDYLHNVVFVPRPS
Insulin receptor (Mus musculus), sequence (P15208 753-1372 limits assumed): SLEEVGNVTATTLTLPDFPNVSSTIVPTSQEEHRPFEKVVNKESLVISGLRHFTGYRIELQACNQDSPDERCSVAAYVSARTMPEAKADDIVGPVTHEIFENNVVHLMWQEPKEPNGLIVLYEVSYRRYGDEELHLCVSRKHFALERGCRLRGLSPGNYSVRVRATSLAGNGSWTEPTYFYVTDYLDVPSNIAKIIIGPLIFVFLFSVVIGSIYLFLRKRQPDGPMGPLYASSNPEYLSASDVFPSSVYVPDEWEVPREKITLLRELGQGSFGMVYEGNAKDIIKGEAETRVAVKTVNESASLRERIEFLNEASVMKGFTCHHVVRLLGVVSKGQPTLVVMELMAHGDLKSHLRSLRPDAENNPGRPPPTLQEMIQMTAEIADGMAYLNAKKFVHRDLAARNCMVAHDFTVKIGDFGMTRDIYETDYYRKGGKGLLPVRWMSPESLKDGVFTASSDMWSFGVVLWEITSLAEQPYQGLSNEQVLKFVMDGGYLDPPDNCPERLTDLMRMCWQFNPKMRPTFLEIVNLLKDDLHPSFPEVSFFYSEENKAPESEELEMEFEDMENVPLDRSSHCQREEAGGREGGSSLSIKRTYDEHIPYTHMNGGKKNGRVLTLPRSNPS
Epidermal growth factor receptor (Mus musculus), sequence (Q01279 whole entry): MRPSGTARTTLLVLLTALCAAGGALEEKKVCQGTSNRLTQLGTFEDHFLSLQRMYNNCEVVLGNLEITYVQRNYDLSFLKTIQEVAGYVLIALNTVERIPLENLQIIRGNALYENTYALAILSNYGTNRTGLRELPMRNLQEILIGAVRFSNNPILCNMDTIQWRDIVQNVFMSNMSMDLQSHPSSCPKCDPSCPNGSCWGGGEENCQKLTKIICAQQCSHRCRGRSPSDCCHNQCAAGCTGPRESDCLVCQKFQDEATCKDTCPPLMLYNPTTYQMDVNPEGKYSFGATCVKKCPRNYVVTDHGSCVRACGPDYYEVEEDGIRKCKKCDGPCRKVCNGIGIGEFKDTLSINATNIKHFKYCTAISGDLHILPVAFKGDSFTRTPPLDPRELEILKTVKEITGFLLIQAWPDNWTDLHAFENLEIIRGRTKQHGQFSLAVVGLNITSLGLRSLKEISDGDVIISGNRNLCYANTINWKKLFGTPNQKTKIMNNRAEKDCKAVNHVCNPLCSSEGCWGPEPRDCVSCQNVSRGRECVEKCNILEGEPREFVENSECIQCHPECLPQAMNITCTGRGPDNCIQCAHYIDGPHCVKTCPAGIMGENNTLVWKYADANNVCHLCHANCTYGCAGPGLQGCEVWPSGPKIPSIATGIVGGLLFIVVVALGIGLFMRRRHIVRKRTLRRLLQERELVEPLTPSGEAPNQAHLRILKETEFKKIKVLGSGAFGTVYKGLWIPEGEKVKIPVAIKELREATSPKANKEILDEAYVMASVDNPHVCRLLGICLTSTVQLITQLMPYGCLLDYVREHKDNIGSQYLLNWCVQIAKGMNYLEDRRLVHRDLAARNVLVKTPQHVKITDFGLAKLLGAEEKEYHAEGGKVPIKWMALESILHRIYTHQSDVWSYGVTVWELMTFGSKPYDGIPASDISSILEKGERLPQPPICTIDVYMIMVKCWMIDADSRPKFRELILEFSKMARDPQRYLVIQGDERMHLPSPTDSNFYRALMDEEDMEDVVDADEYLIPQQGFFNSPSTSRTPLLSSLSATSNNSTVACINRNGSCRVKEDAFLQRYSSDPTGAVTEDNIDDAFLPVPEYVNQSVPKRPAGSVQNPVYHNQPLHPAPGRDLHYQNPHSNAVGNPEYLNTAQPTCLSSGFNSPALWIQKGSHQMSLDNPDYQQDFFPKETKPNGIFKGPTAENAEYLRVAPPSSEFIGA
Fibroblast growth factor receptor 1 (Mus musculus, UniProt P16092), sequence (P16092 whole entry): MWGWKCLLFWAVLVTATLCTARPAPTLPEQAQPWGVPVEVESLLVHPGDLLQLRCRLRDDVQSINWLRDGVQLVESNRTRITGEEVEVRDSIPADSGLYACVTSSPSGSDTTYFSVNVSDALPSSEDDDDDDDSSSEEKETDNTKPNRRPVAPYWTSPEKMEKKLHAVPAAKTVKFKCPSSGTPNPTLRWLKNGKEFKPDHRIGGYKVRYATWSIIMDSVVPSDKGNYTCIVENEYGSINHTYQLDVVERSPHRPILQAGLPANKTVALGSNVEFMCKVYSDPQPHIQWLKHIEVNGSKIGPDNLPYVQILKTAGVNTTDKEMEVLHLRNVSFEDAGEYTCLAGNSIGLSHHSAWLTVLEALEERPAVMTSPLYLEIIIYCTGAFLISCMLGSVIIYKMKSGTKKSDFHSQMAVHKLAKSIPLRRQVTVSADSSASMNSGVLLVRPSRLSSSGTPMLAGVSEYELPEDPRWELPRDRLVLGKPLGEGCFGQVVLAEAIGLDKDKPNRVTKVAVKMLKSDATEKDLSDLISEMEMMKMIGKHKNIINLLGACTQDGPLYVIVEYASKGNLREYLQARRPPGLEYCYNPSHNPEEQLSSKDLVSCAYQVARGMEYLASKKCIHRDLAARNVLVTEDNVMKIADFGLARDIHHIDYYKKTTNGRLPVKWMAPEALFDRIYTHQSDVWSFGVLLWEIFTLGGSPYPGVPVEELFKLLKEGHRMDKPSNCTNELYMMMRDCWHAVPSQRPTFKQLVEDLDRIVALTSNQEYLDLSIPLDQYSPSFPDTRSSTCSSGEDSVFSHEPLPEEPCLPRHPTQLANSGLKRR
Fibroblast growth factor receptor 1 (Homo sapiens, UniProt P11362), sequence (P11362 whole entry): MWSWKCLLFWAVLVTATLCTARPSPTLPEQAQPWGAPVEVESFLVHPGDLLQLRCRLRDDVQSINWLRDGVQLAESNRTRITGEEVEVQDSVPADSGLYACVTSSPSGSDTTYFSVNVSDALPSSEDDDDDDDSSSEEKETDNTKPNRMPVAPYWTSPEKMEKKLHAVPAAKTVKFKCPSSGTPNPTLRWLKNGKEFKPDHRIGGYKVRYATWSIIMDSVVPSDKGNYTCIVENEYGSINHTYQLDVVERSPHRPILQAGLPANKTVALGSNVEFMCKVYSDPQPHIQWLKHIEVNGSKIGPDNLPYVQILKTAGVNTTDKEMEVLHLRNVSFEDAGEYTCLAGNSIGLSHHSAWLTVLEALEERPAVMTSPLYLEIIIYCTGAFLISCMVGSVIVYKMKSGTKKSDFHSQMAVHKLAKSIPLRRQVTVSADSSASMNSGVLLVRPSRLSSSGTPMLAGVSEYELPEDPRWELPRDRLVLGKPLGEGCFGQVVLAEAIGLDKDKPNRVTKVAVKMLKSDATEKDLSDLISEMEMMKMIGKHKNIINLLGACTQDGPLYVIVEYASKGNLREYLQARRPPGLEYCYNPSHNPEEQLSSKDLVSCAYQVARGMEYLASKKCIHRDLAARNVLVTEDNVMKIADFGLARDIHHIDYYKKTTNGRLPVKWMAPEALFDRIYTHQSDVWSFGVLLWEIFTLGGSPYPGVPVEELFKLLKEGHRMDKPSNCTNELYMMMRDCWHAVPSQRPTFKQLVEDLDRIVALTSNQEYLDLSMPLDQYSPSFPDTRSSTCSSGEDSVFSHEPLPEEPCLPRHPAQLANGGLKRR

Row | Activity [1] | IC50 [2] [µM] | IC50 [3] [µM] | Activity [5] | Activity [6] | Activity [7] | Activity [8] | Activity [9] | Activity [10] | Activity [11] | Activity [12] | Activity [13] | Activity [14] | Compound | Activity [4]
1 | Active | 10 | 20 | Active | Active | Active | Active | Active | inactive | Active |  |  |  | O=CN1CCN(c2ccc(/C=C3\C(=O)Nc4ccccc43)cc2)CC1 | Active
2 | Active | 10 | 10 | Active | Active | Active |  | Active | inactive | inactive | Active | Active | Active | Cc1c[nH]c(/C=C2\C(=O)Nc3ccccc32)c1CCC(=O)O | Active
